From ChEMBL document CHEMBL4265912, “Design, synthesis and identification of novel substituted 2-amino thiazole analogues as potential anti-inflammatory agents targeting 5-lipoxygenase” (Eur J Med Chem, 2018)
Each block holds one molecule with its values, some of them ahead of it.

Tests used:
[1] = molecular target: T1, Polyunsaturated fatty acid 5-lipoxygenase (Homo sapiens) (UniProt P09917); assay: Inhibition of recombinant human 5-LOX expressed in Escherichia coli BL21 at 10 uM using arachidonic acid as substrate by UV-vis spectrophotometric method relative to control
T1 sequence (whole entry): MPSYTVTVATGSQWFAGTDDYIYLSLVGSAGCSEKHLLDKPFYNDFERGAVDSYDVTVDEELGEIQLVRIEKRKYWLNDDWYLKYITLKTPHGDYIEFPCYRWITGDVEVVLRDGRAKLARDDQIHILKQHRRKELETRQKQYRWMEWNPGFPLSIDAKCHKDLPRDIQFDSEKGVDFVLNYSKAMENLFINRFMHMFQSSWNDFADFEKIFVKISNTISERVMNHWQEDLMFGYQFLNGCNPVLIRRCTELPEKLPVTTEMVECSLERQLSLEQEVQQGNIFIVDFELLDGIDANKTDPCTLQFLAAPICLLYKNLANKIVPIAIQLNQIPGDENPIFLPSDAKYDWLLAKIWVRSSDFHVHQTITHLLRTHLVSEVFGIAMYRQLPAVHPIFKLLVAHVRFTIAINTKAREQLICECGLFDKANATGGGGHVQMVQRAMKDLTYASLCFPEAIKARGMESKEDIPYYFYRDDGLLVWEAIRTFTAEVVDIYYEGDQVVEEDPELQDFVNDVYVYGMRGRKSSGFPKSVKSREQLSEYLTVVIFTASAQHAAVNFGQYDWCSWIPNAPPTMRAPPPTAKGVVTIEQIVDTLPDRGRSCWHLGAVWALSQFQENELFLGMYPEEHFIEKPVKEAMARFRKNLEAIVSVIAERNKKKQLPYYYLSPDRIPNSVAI
In short: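 Partially purified human 5-LOX, expressed in E. coli BL21 (IPTG induction, ammonium sulfate precipitation, 100000 × g supernatant). Buffer: 25 mM HEPES pH 7.3, EDTA, 10 mM CaCl2, 4 mM ATP; compound in 2% DMSO added at 4 °C; started with 30 μM AA. 5-HPETE read at 236 nm. Single point at 10 μM; IC50 from inhibition-versus-concentration curves; three repeats.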

[2] = Antioxidant activity assessed as DPPH radical scavenging activity at 20 uM measured after 30 mins; format: functional
In short: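 Test compound at 20 μM added to 0.1 mM DPPH in methanol, incubated 30 min at room temperature in dark; absorbance read at 517 nm; ascorbic acid reference; percent scavenging calculated; three repeats, mean ± SEM.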

[3] = molecular target: T1, Polyunsaturated fatty acid 5-lipoxygenase (Homo sapiens); assay: Inhibition of recombinant human 5-LOX pseudoperoxidase activity expressed in Escherichia coli BL21 assessed as compound redox activity by measuring decrease in 13(S)-HpODE product formation at 10 uM by UV-vis spectrophotometric method; parameters: scale not given: the % may be the effect or the level left
In short: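 Pseudoperoxidase: 10 μM inhibitor (1:1 to substrate) starts reaction in 50 mM potassium phosphate pH 7.4, 0.3 mM CaCl2, 0.1 mM EDTA, 200 μM ATP, 10 μM 13(S)-HPODE with 5-LOX; loss of hydroperoxide followed at 234 nm over 300 s, relative to control.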

[4] = molecular target: T2, Polyunsaturated fatty acid 5-lipoxygenase (Homo sapiens, UniProt P09917); assay: Inhibition of recombinant human 5-LOX expressed in Escherichia coli BL21 using arachidonic acid as substrate by UV-vis spectrophotometric method
T2 sequence (P09917 whole entry): T1 sequence (whole entry)
In short: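 Partially purified human 5-LOX, expressed in E. coli BL21 (IPTG induction, ammonium sulfate precipitation, 100000 × g supernatant). Buffer: 25 mM HEPES pH 7.3, EDTA, 10 mM CaCl2, 4 mM ATP; compound in 2% DMSO added at 4 °C; started with 30 μM AA.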

[5] = compound: COc1ccc(-c2nc(N(c3ccccc3)c3ccccc3)sc2C(=O)c2ccccc2)cc1; assay: Competitive inhibition of recombinant human 5-LOX expressed in Escherichia coli BL21 assessed as Km for substrate at 5 uM using arachidonic acid as substrate by Lineweaver-Burk plot analysis (reference value: 0.42 +/- 0.15 microM)
[6] = compound: O=C(NC(=S)N1CCN(c2ccccc2)CC1)c1ccccc1; assay: Mixed non-competitive inhibition of recombinant human 5-LOX expressed in Escherichia coli BL21 assessed as Km for substrate at 10 uM using arachidonic acid as substrate by Lineweaver-Burk plot analysis (reference value: 0.7761 +/- 0.22 microM)
[7] = compound: COc1ccc(-c2nc(N(c3ccccc3)c3ccccc3)sc2C(=O)c2ccccc2)cc1; assay: Competitive inhibition of recombinant human 5-LOX expressed in Escherichia coli BL21 assessed as Vmax for substrate at 5 uM using arachidonic acid as substrate by Lineweaver-Burk plot analysis (reference value: 0.39 +/- 0.02 nmol/min)
[8] = compound: O=C(NC(=S)N1CCN(c2ccccc2)CC1)c1ccccc1; assay: Mixed non-competitive inhibition of recombinant human 5-LOX expressed in Escherichia coli BL21 assessed as Km for substrate at 5 uM using arachidonic acid as substrate by Lineweaver-Burk plot analysis (reference value: 0.7761 +/- 0.22 microM)
[9] = compound: O=C(NC(=S)N1CCN(c2ccccc2)CC1)c1ccccc1; assay: Mixed non-competitive inhibition of recombinant human 5-LOX expressed in Escherichia coli BL21 assessed as Vmax for substrate at 10 uM using arachidonic acid as substrate by Lineweaver-Burk plot analysis (reference value: 0.48 +/- 0.02 nmol/min)
[10] = compound: O=C(NC(=S)N1CCN(c2ccccc2)CC1)c1ccccc1; assay: Mixed non-competitive inhibition of recombinant human 5-LOX expressed in Escherichia coli BL21 assessed as Vmax for substrate at 5 uM using arachidonic acid as substrate by Lineweaver-Burk plot analysis (reference value: 0.48 +/- 0.02 nmol/min)
[11] = compound: COc1ccc(-c2nc(N(c3ccccc3)c3ccccc3)sc2C(=O)c2ccccc2)cc1; assay: Competitive inhibition of recombinant human 5-LOX expressed in Escherichia coli BL21 assessed as Km for substrate at 10 uM using arachidonic acid as substrate by Lineweaver-Burk plot analysis (reference value: 0.42 +/- 0.15 microM)
[12] = compound: COc1ccc(-c2nc(N(c3ccccc3)c3ccccc3)sc2C(=O)c2ccccc2)cc1; assay: Competitive inhibition of recombinant human 5-LOX expressed in Escherichia coli BL21 assessed as Vmax for substrate at 10 uM using arachidonic acid as substrate by Lineweaver-Burk plot analysis (reference value: 0.39 +/- 0.02 nmol/min)

inhibition [1]: 62%
Molecule: COc1ccc(-c2nc(N3CCCCC3)sc2C(=O)c2ccccc2)cc1
Activity [2]: 9.6%

inhibition [1]: 85.3%
Activity [3]: 2.1%
IC50 [4]: 2300 nM
Molecule: O=C(c1ccccc1)c1sc(N2CCOCC2)nc1-c1ccccc1
Activity [2]: 9.5%

inhibition [1]: 48.6%
Molecule: O=C(c1ccccc1)c1sc(N(c2ccccc2)c2ccccc2)nc1-c1ccccc1
Activity [2]: -4.7%

inhibition [1]: 56.8%
Molecule: O=C(NC(=S)N1CCCCC1)c1ccccc1
Activity [2]: 23.7%

inhibition [1]: 53.1%
Molecule: CN(Cc1ccccc1)c1nc(-c2ccccc2)c(C(=O)c2ccccc2)s1
Activity [2]: 3.6%

inhibition [1]: 92.8%
Activity [3]: 29.4%
IC50 [4]: 900 nM
Molecule: COc1ccc(-c2nc(N(c3ccccc3)c3ccccc3)sc2C(=O)c2ccccc2)cc1
Activity [2]: 11.8%

Molecule: CC(c1cc2ccccc2s1)N(O)C(N)=O (configuration not stated)
Activity [2]: 17.8%

inhibition [1]: 73.3%
Molecule: O=C(NC(=S)N(c1ccccc1)c1ccccc1)c1ccccc1
Activity [2]: 11.3%

inhibition [1]: 26.5%
Molecule: COc1ccc(C(=O)NC(=S)N(C)Cc2ccccc2)cc1
Activity [2]: 7.4%

inhibition [1]: 24.5%
Molecule: O=C(NC(=S)N1CCCC1)c1ccccc1
Activity [2]: 25.6%

inhibition [1]: 67.8%
Molecule: CN(c1ccccc1)c1nc(-c2ccccc2)c(C(=O)c2ccccc2)s1
Activity [2]: 4.6%

inhibition [1]: 80.7%
Molecule: CN(Cc1ccccc1)C(=S)NC(=O)c1ccccc1
Activity [2]: 18.4%

inhibition [1]: 29.5%
Molecule: O=C(NC(=S)N1CCOCC1)c1ccc(F)cc1
Activity [2]: 9.1%

inhibition [1]: 36.8%
Molecule: COc1ccc(C(=O)NC(=S)N2CCN(c3ccccc3)CC2)cc1
Activity [2]: 3.7%

inhibition [1]: 67.8%
Molecule: O=C(c1ccccc1)c1sc(N2CCN(c3ccccc3)CC2)nc1-c1ccc([N+](=O)[O-])cc1
Activity [2]: 8.2%

inhibition [1]: 68.3%
Molecule: COc1ccc(C(=O)NC(=S)N2CCOCC2)cc1
Activity [2]: 3.9%

inhibition [1]: 91.3%
Activity [3]: -46.2%
IC50 [4]: 1400 nM
Molecule: O=C(NC(=S)N1CCN(c2ccccc2)CC1)c1ccccc1
Activity [2]: 24.1%

inhibition [1]: 19.2%
Molecule: COc1ccc(C(=O)NC(=S)N(c2ccccc2)c2ccccc2)cc1
Activity [2]: 8.1%

inhibition [1]: 76.6%
Molecule: O=C(NC(=S)N1CCN(c2ccccc2)CC1)c1ccc([N+](=O)[O-])cc1
Activity [2]: 20.3%

inhibition [1]: 79.6%
Molecule: O=C(c1ccccc1)c1sc(N(c2ccccc2)c2ccccc2)nc1-c1ccc([N+](=O)[O-])cc1
Activity [2]: -2.8%

inhibition [1]: 86%
IC50 [4]: 3300 nM
Molecule: COc1ccc(C(=O)NC(=S)N2CCCCC2)cc1
Activity [2]: 21.8%

inhibition [1]: 75.3%
Molecule: O=C(c1ccccc1)c1sc(N2CCCC2)nc1-c1ccccc1
Activity [2]: -2.9%

inhibition [1]: 53.1%
Molecule: COc1ccc(-c2nc(N3CCN(c4ccccc4)CC3)sc2C(=O)c2ccccc2)cc1
Activity [2]: 7.8%

inhibition [1]: 78.7%
Molecule: CN(C(=S)NC(=O)c1ccccc1)c1ccccc1
Activity [2]: 13.2%

inhibition [1]: 17.7%
Molecule: COc1ccc(-c2nc(N(C)Cc3ccccc3)sc2C(=O)c2ccccc2)cc1
Activity [2]: -1.9%

Molecule: O=C1O[C@H]([C@@H](O)CO)C(O)=C1O
Activity [2]: 84.1%

inhibition [1]: 50.2%
Molecule: O=C(c1ccccc1)c1sc(N2CCOCC2)nc1-c1ccc(F)cc1
Activity [2]: -0.8%

inhibition [1]: 23.6%
Molecule: O=C(NC(=S)N1CCN(c2ccccc2)CC1)c1ccc(F)cc1
Activity [2]: 6.3%

inhibition [1]: 80.7%
IC50 [4]: 3800 nM
Molecule: O=C(NC(=S)N1CCCCC1)c1ccc(F)cc1
Activity [2]: 5.9%

inhibition [1]: 79.4%
Molecule: O=C(NC(=S)N1CCOCC1)c1ccccc1
Activity [2]: 19.1%

inhibition [1]: 30.9%
Molecule: O=C(NC(=S)N(c1ccccc1)c1ccccc1)c1ccc([N+](=O)[O-])cc1
Activity [2]: 4.7%

inhibition [1]: 85.2%
Activity [3]: 0.6%
IC50 [4]: 3100 nM
Molecule: O=C(c1ccccc1)c1sc(N2CCCCC2)nc1-c1ccccc1
Activity [2]: 8.5%

inhibition [1]: 38.3%
Molecule: O=C(c1ccccc1)c1sc(N2CCN(c3ccccc3)CC2)nc1-c1ccccc1
Activity [2]: -0.7%

B1: Polyunsaturated fatty acid 5-lipoxygenase (Homo sapiens), P09917 (protein)
chain: T1 sequence (whole entry)
Km [5]: 0.99 µM
Km [6]: 0.767 µM
Vmax [7]: 0.38 nmol/min
Km [8]: 0.79 µM
Vmax [9]: 0.34 nmol/min
Vmax [10]: 0.4 nmol/min
Km [11]: 1.51 µM
Vmax [12]: 0.38 nmol/min
